Data: ChEMBL document CHEMBL3632613, “Pharmacokinetic, pharmacodynamic and metabolic characterization of a brain retentive microtubule (MT)-stabilizing triazolopyrimidine” (Bioorg Med Chem Lett, 2015)
The source made the active and inactive calls. The rule behind the calls is not given here.

Tests used:
[1] = Half life in rat plasma at 5 mg/kg, ip; assay type: ADME, organism-based
Plasma [2] = experiment: Drug metabolism in mouse plasma assessed as formation of (S)-4-(5-chloro-7-((1,1,1-trifluoropropan-2-yl)amino)-[1,2,4]triazolo[1,5-a]pyrimidin-6-yl)-3,5-difluorophenol at 5 mg/kg, ip; conditions: in vivo
QBI293 [3] = experiment: Stabilization of microtubule in human QBI293 cells assessed as increase in acetylated alpha-tubulin up to 1 uM incubated for 4 hrs; assay type: cell-based
Plasma [4] = experiment: Drug metabolism in mouse plasma assessed as formation of (S)-3-(4-(5-chloro-7-((1,1,1-trifluoropropan-2-yl)amino)-[1,2,4]triazolo[1,5-a]pyrimidin-6-yl)-3,5-difluorophenoxy)propanoic acid at 5 mg/kg, ip; conditions: in vivo
QBI293 [5] = experiment: Cytotoxic activity against human QBI293 cells assessed as reduction in cel viability incubated for 24 hrs by alamar blue assay; assay type: functional, cell-based
Procedure, shortened: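 QBI293 cells seeded 10,000/well, grown overnight at 37°C, 5% CO2, then exposed in triplicate to a nM–µM range (diluted from 20 mM DMSO stocks; 0.25% DMSO vehicle as 0% toxicity, 100 µM tubercidin as 100%) for 18 h. Alamar Blue was then added at 10% of well volume for another 6 h. Fluorescence read at ex 550/em 590 nm. Percent cytotoxicity was derived from RFUs.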

Brain [6] = experiment: Drug level in rat brain at 5 mg/kg, ip administered as single dose after 4 hrs; assay type: ADME, organism-based; conditions: in vivo
[7] = Half life in rat brain at 5 mg/kg, ip; assay type: ADME, organism-based
Brain [8] = experiment: Drug level in rat brain at 5 mg/kg, ip administered as two repeated doses separated by 4 hrs interval; assay type: ADME, organism-based; conditions: in vivo
Mus musculus = experiment: In-vivo stabilization of microtubule in normal mouse assessed as increase in acetylated alpha-tubulin at 5 mg/kg, ip administered as two doses after 1 day; assay type: functional, organism-based
[9] = Retention time of the compound in mouse liver microsomes by LC-MS/MS method; assay type: ADME
Plasma [10] = experiment: Drug level in mouse plasma treated with at 5 mg/kg, ip cmpound-4 assessed as compound formation; conditions: in vivo

Row | half-life [1] [h] | Drug metabolism (Plasma [2]) | Drug metabolism (Plasma [4]) | Drug uptake (Brain [6]) | half-life [7] [h] | Drug uptake (Brain [8]) | Retention_time [9] [min] | Drug metabolism (Plasma [10]) | Structure (SMILES) | inhibition (QBI293 [3]) | Activity (QBI293 [5]) | Activity (Mus musculus)
1 | 2.5 | metabolite_detected | metabolite_detected | Active | 7 | Active | 6.91 | – | C[C@H](Nc1c(-c2c(F)cc(OCCCO)cc2F)c(Cl)nc2ncnn12)C(F)(F)F | Active | Active | Active
2 | – | – | – | – | – | – | 6.73 | metabolite_detected | C[C@H](Nc1c(-c2c(F)cc(O)cc2F)c(Cl)nc2ncnn12)C(F)(F)F | inactive | inactive | –
3 | – | – | – | – | – | – | 6.9 | metabolite_detected | C[C@H](Nc1c(-c2c(F)cc(OCCC(=O)O)cc2F)c(Cl)nc2ncnn12)C(F)(F)F | inactive | inactive | –
